# Bioassay records deposited in PubChem by The Scripps Research Institute Molecular Screening Center.
# Compounds with a hit are over-represented: about 2.3% of the library has one in this group of screens.
# RBBP9 inh: blocks human serine hydrolase RBBP9. O75884. recombinant RBBP9, FP-Rh probe fluorescence polarization. inhibition, % at 7.94 µM. 0.2% of 220,000 active. AID 1515;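 active = inhibition above the campaign mean of all tested compounds plus 3 SD, cut at about 14% in these data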;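 also: plate controls were DMSO wells with RBBP9 for no effect and wells lacking RBBP9 protein for full effect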
# Target sequence (O75884 whole entry, looked up): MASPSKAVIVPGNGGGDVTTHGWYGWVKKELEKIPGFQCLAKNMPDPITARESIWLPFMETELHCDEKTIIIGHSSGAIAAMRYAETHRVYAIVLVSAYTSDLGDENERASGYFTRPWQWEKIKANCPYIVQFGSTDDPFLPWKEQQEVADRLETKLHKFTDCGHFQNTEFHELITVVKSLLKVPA
#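 Measured by – fluorescence polarization · Test system – RBBP9 protein · Input – 2.5 µM RBBP9 dispensing solution, before mixing · Measure – percent inhibition from mP, scaled between DMSO and no-protein wells · Benchmarks – DMSO-treated enzyme wells and wells lacking RBBP9 · Times – preincubation 30 min plus labeling 45 min at 25 °C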
# PRMT1 FP inh: blocks human protein arginine methyltransferase 1. 1.3% of 370,000 active. inhibition, % at 2.79 µM. recombinant PRMT1, activity-based probe fluorescence polarization. AID 652257. Q99873;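 active = inhibition above about 21% made by adding two undisclosed values, limit read from the data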
# GSTO1 inh: GSTO1 inhibition, counter-screen for RBBP9 inhibitors; 1.1% of 300,000 active; recombinant GSTO1, activity-based probe fluorescence polarization; P78417; inhibition, % at 5.96 µM;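 active = inhibition above the campaign mean inhibition plus 3 SD, cut at about 35% in these data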;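 also: 0% = GSTO1-1 with DMSO and 100% = wells lacking GSTO1-1 enzyme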
# Target sequence (P78417 whole entry, looked up): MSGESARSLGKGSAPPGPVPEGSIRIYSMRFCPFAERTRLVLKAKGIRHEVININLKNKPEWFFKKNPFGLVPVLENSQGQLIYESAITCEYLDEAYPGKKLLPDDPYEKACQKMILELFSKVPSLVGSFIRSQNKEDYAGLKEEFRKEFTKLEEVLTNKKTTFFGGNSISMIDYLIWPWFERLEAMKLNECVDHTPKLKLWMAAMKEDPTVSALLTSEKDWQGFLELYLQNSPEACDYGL
# PAD4 inh: inhibitors of human PAD4 | Q9UM07 | recombinant PAD4, RCA probe fluorescence polarization | inhibition, % at 6.36 µM | 0.41% of 330,000 active;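 active = percent inhibition above a cutoff equal to the mean of all tested compounds plus 3 SD, cut at about 15% in these data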;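 also: 0% = PAD4 with RCA probe and DMSO and 100% = probe without PAD4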
# PME-1 primary: blocks human protein phosphatase methylesterase 1. AID 2130. 0.53% of 320,000 active. recombinant PME-1, FP-Rh probe fluorescence polarization. Q9Y570. inhibition, % at 5.9 µM;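 active = inhibition above the campaign mean of all compounds plus 3 SD, cut at about 26% in these data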;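 also: competitive labeling of PME-1 active site by serine hydrolase directed probe; 0% = PME-1 with DMSO and 100% = wells lacking PME-1 enzyme; inhibitors block probe labeling so polarization falls and inhibition rises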
# Fam108B inh: counter-screen for RBBP9 inhibitors: inhibitors of mouse Fam108B; 0.33% of 300,000 active; inhibition, % at 9.51 µM; recombinant Fam108B, FP-Rh probe fluorescence polarization; AID 1947;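 active = inhibition above the screen mean inhibition plus 3 SD, computed separately per campaign, cut at about 18% in these data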;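 also: inhibitors lower polarization as less probe binds the enzyme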
# Fam108b confirm: Fam108b (mouse) hydrolase inhibition, confirmation assay. shares compounds with Fam108B inh. AID 1978. 44% of 930 active. inhibition, % at 9.51 µM. recombinant Fam108b, FP-Rh probe fluorescence polarization;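 active = inhibition above a limit from the primary screen, the mean over all compounds plus 3 SD, cut at about 19% in these data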;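 also: 0% = median of active Fam108b wells and 100% = catalytically dead S170A mutant; inhibitors free the probe so polarization falls as inhibition rises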
# Fam108b ABPP HTS: inhibits mouse Fam108b in gel-based ABPP. inhibition, % at 20 µM. recombinant Fam108b, fluorophosphonate probe. 44% of 260 active. shares compounds with Fam108B inh. AID 588649; in the data active = inhibition above about 40%
# Starred values were filed as active, the others as inactive; nt = no result shown.
SMILES,RBBP9 inh,PRMT1 FP inh,GSTO1 inh,PAD4 inh,PME-1 primary,Fam108B inh,Fam108b confirm,others
COc1ccc(Nc2nc(-c3cccs3)nc3ccccc23)cc1,-8,-3,-16,-1,18,28*,-11,
COC(=O)[C@]12C[C@H](CC(=O)N3CCSCC3)C(=O)N(Cc3ccco3)C1=C[C@H](COCc1ccccc1)O[C@@H]2C,nt,-2,nt,nt,nt,nt,nt,
Cc1nc2ccccc2c(=O)n1/N=C/c1ccc([N+](=O)[O-])o1,-3,nt,20,-6,-2,1,nt,
CCCOc1ccc(C2Nc3cccc4cccc(c34)N2)cc1,nt,4,19,-2,49*,25*,15,
NCCSC1CC(=O)N(c2ccc(F)cc2)C1=O (centres undefined),nt,19,9,-3,3,1,nt,
COc1ccc(C(=O)N2CCN(c3ccc(N4CCOCC4)nn3)CC2)cc1OC,nt,1,-1,1,-10,-4,nt,
CCCc1nc2nc(C)c(NS(=O)(=O)c3ccc4c(c3)CCCC4)c(=O)n2[nH]1,nt,-1,-24,1,0,0,nt,
COc1ccc(NS(=O)(=O)c2ccc(N3CCCC3)c(NC(=S)Nc3cccc(C)c3C)c2)cc1,-12,13,2,2,20,6,nt,
Cc1ccc(NCc2ccccc2F)cc1,-9,1,9,1,-6,19*,1,
O=C(CSc1nnc2ccccn12)Nc1ccccc1[N+](=O)[O-],nt,-1,nt,nt,nt,nt,nt,
O=C(NCC1CC1)c1ccc(Nc2nc3ccc(Br)cc3[nH]2)cc1,3,1,5,0,7,19*,48*,Fam108b ABPP HTS=75*
COc1ccccc1NC(=O)Nc1nc(CC(=O)Nc2ccc(F)c(F)c2)cs1,nt,4,-8,-6,-23,20*,-18,
CCCCn1c(=O)nc2n(-c3ccc(OC)cc3)c3ccccc3cc-2c1=O,6,-2,-3,-1,-2,42*,1,
COc1cccc(NC(=O)c2c(C)cc(C)cc2CC(C)(C)C(=O)O)c1,-3,6,18,7,-1,-2,nt,
COc1cccc(-n2c(SCC(=O)Nc3ccc4c(c3)CCC4)nc3ccccc3c2=O)c1,-30,-2,-6,-6,-22,-13,nt,
COc1ccc(C(=O)/C=C(\C)Nc2ccc(NC(C)=O)cc2)cc1,-3,0,1,0,3,12,nt,
Cc1c(N=C2C=CC(=O)c3ccccc32)c(=O)n(-c2ccccc2)n1C,3,7,nt,nt,nt,nt,nt,
COc1ccc(NC(=O)Nc2cccc([N+](=O)[O-])c2)cc1Cl,-7,0,-14,0,42*,32*,97*,Fam108b ABPP HTS=10
CC(C)CC(=O)N1CCC(O)(CS(=O)(=O)c2ccc(Cl)c(Cl)c2)CC1,-8,0,-2,-2,5,2,nt,
O=C(CCc1ccc(Oc2cc([N+](=O)[O-])cc([N+](=O)[O-])c2)cc1)Nc1cccc(Cl)c1,-10,0,-13,-3,19,28*,17,
CN(C)c1cccc(C(=O)OCC(=O)N(Cc2ccccc2)C2CCS(=O)(=O)C2)c1 (centres undefined),-10,6,2,0,-7,0,nt,
Fc1ccc(C2Nc3cccc4cccc(c34)N2)cc1,nt,9,37*,-2,11,33*,11,
Cc1nc2ccccc2c(=O)n1/N=C/C=C/c1ccccc1,-1,-2,7,-1,1,24*,83*,
Cc1occc1-c1nnc(SCC(N)=O)o1,-1,0,5,-2,3,-5,nt,
Nc1nnn(Cc2ccccc2)n1,4,-2,2,0,1,1,nt,
O=C(CSc1ccccn1)N/N=C/C=C/c1ccccc1,-7,3,2,0,0,3,nt,
COc1cccc(Nc2nc(-c3cccs3)nc3ccccc23)c1,-49,-2,-28,-5,-41,-24,nt,
Cc1ccc(C2C3=C(CC(C)(C)CC3=O)N=C3c4ccccc4C(=O)C32)cc1 (centres undefined),2,14,-3,-1,11,23*,15,
Cc1nn(-c2ccccc2)c2sc(C(=O)O)cc12,-8,4,-3,-2,0,-3,nt,
